CaV13 ICDI inh – Primary screen for inhibitors of IQ motif and Ca2+-dependent inactivation inhibitor domain binding in CACNA1D, Förster resonance energy transfer in living cells, …. 340,000 tested, 0.098% active. HEK cells, CFP/YFP FRET ICDI-IQ, plate reader, 10 min; percent FRET-ratio fall versus neutral wells. inhibition, % at 12.3 µM;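 active = mean replicate inhibition of at least 30% and at least 1% of replicates passing that level; inconclusive = only one of the two criteria is met; inactive = neither criterion is met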
CASP6 VEID inh – blocks human caspase-6 cleavage activity | P55212 | purified caspase-6, Z-VEID-R110 cleavage fluorescence | inhibition, % at 12.5 µM | 350,000 tested, 0.53% active | AID 686996;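 active = mean inhibition across replicates at least about 35%, with every replicate also reaching that limit, limit read from the data; inconclusive = only one of the two criteria met; inactive = neither criterion met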
Target sequence (P55212 24-179 limits assumed): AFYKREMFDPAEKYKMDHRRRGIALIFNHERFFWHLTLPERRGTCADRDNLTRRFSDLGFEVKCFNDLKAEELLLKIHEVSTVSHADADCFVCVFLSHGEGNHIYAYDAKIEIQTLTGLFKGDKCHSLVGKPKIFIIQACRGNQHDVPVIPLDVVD
Target sequence (P55212 194-293 limits assumed): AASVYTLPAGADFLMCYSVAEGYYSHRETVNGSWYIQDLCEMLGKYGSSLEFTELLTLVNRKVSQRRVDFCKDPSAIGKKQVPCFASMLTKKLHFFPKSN
FN deposit inh – fibronectin deposition inhibition; inhibition, % at 12.6 µM; 350,000 tested, 0.086% active; AH1F fibroblasts, Alexa488-fibronectin deposition fluorescence, overnight;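 active = mean inhibition across replicates of 30% or more, regardless of how many single replicates reach that level; inconclusive = mean under 30% yet at least half of replicates reach 30%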
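Assay system: AH1F fibroblast monolayer, labelled fibronectin deposition. Amount: 10000 cells per well. Also added: labelled fibronectin 24 nM. Compound: single-point pinned compound. Incubation: cell attachment 1 h, compound and FN exposure overnight. Detection: fluorescence after three HBSS washes, excitation 485 nm, emission 525 nm. Read-out: inhibition of fibronectin deposition signal.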
DENV2 CPE – DENV2-induced cell death inhibition; DENV2-infected cells, cytopathic effect rescue, plate reader; 350,000 tested, 1.7% active; CPE inhibition, % at 9.99 µM; in the data active = CPE inhibition above about 20%, passing the limit was not always enough; inconclusive = no clear call, values can overlap the other calls; tested in BHK-21 cells
XiGFP reactiv – X-chromosome reactivation activator; activation, % at 7.58 µM; XiGFP mouse fibroblasts, % GFP-positive cells imaging, 3 d; cells co-treated with 5-aza-dC sensitizer; scaled so ellipticine positive control = 100%; 360,000 tested, 0.055% active;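 active = mean normalized replicate activation at least 10% and every replicate at or above 10%; inconclusive = only one of the two criteria met; inactive = mean below 10% and not all replicates reach 10%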
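Material: XiGFP fibroblasts, SV40-immortalized. Buffer or medium: DMEM plus 5-aza-dC sensitizer. Compound: single concentration per compound, delivered by pin transfer. Times: 3 days compound exposure. Controls: ellipticine 6 µM.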
A number is an active result; – = inactive; ? = inconclusive; · = no result shown. Compounds with a hit are over-represented: about 2% of the library has one in this group of screens.

SMILES | CaV13 ICDI inh | CASP6 VEID inh | FN deposit inh | DENV2 CPE | XiGFP reactiv
CN1CC2([N+](=O)[O-])CC=C(OCCO)C([N+](=O)[O-])(C1)C2 (stereo not drawn) | – | 39.1 | – | – | –
NC(=S)N=Nc1c(O)n(Cc2ccccc2)c2ccccc12 | – | – | – | 63 | –
COCC(=O)N1C[C@H](C)[C@@H](OC)CN(C)C(=O)c2cc(NC(=O)c3cc(C)on3)ccc2OC[C@H]1C | · | · | – | · | –
O=C(/C=C1\SC(=O)N(CC(=O)Nc2ccc(Cl)cc2)C1=O)Nc1ccc(F)cc1 | – | 43 | – | – | –
C[C@H]1CN([C@@H](C)CO)C(=O)c2cccc(NC(=O)Nc3ccc4c(c3)OCO4)c2O[C@@H]1CN(C)Cc1ccc(Oc2ccccc2)cc1 | · | – | · | – | –
C[C@H](CO)N1C[C@H](C)[C@@H](CN(C)C(=O)NC2CCCC2)OCc2cnnn2CCCC1=O | · | · | – | · | –
CC1(C)CC(=O)C(C=Nc2cccnc2/N=C/C2=C(O)CC(C)(C)CC2=O)=C(O)C1 | 129 | 41 | – | – | –
C[C@@H]1CN([C@@H](C)CO)C(=O)c2cccc(NC(=O)c3ccc(-c4nccs4)cc3)c2O[C@H]1CN(C)C | · | – | – | 73.0 | –
Cc1noc(C)c1NC(=O)N(C)C[C@H]1OCCCC[C@H](C)Oc2ccc(NS(=O)(=O)c3c(C)noc3C)cc2C(=O)N([C@H](C)CO)C[C@@H]1C | · | – | · | 34 | –
COc1ccc(S(=O)(=O)Nc2ccc3c(c2)C(=O)N([C@@H](C)CO)C[C@H](C)[C@@H](CN(C)C(=O)Nc2ccc(C(F)(F)F)cc2)OCCCC[C@H](C)O3)cc1 | · | – | – | 106 | –
COc1cccc(C#Cc2ccc3c(c2)[C@H]2[C@H](CCN2S(=O)(=O)c2ccc(C)cc2)[C@@H](CO)N3)c1 | · | · | – | · | –
C[C@@H](C(=O)NCCc1ccccc1F)N1C(=O)N2CCc3c([nH]c4ccccc34)[C@@]2(C)C1=O | · | – | · | – | ·
CC1CCc2sc(C(=O)NN=C3CCCC3)cc2C1 (stereo not drawn) | – | – | – | 52 | –
Cc1ccc(S(N)(=O)=O)cc1 | · | – | · | 52 | ·
Cc1ccccc1-c1csc(C(C)(O)c2ccccc2)n1 (stereo not drawn) | – | – | – | 31.3 | –
Cc1ccc(S(=O)(=O)N(C)C[C@H]2Oc3ccc(NC(=O)Cn4cnnn4)cc3C(=O)N([C@H](C)CO)C[C@H]2C)cc1 | · | – | · | – | –
N#Cc1cccc(-c2ccc([C@H]3[C@@H](CO)N[C@@H]3CNC(=O)C3CCCC3)cc2)c1 | · | – | – | – | –
O=C(COC(=O)c1ccc(S(=O)(=O)NCc2ccco2)cc1)Nc1ccccc1 | – | – | – | – | –
CCC(=O)N(C)C[C@H]1Oc2cc(C#CC3CCCC3)ccc2S(=O)(=O)N([C@@H](C)CO)C[C@@H]1C | · | – | – | – | –
C[C@@H]1CCCCO[C@@H](CN(C)C(=O)Nc2ccc3c(c2)OCO3)[C@@H](C)CN([C@H](C)CO)C(=O)c2cc(NS(=O)(=O)c3ccc(Cl)cc3)ccc2O1 | · | – | – | – | –
CCC(C)CN1C(=O)CSCC1(C)C(=O)Nc1ccc2c(c1)OCCO2 (stereo not drawn) | – | – | – | 31 | –
O=C(/C=C/c1ccco1)NC(=S)Nc1ccc(C(=O)O)cc1 | – | 43.8 | – | – | –
COC(=O)[C@H]1[C@H](CO)[C@H]2Cn3c(ccc(-c4ccncc4)c3=O)[C@H]2N1CC1CCCCC1 | · | – | · | – | –
C=CCNC(=O)COc1ccccc1C#N | – | 52 | – | – | –
CN(C)CCCNC(=O)C[C@@H]1CC[C@H]2[C@@H](COC[C@H](O)CN2S(=O)(=O)c2ccccc2)O1 | · | – | – | 59.9 | –
SMILES | CaV13 ICDI inh | CASP6 VEID inh | FN deposit inh | DENV2 CPE | XiGFP reactiv
CC(/C=N/NC(=O)c1nn(C)c(C)c1Br)=C\c1ccccc1 | – | – | – | 25 | –
COc1ccc(/C(N)=N/OC(=O)c2ccco2)cc1OC | – | – | – | – | –
CCC(=O)Nc1ccc2c(c1)OC[C@@H](C)N(C(C)=O)C[C@@H](C)[C@@H](OC)CN(C)C2=O | · | – | – | 24 | –
O=C(O)c1c2c(nc3ccc(Cl)cc13)CCC2 | – | 50 | – | – | –
C[C@H](CO)N1C[C@H](C)[C@@H](CN(C)S(C)(=O)=O)Oc2c(NC(=O)Cc3ccccc3)cccc2C1=O | – | – | 30.5 | – | –
CNC[C@H]1OCCCC[C@@H](C)Oc2ccc(NS(C)(=O)=O)cc2C(=O)N([C@H](C)CO)C[C@@H]1C | · | · | · | · | –
Oc1ccc(/C=N/NC(=S)Nc2cccnc2)c(O)c1O | – | 49 | – | – | –
C[C@@H]1CN([C@@H](C)CO)S(=O)(=O)c2ccc(C3=CCCCC3)cc2O[C@@H]1CN(C)C(=O)Cc1ccccc1 | · | – | – | ? | –
O=C(NCc1ccncn1)[C@@H]1[C@@H](CO)[C@@H]2Cn3c(cccc3=O)[C@H]1N2CC1CC1 | · | – | · | – | –
C[C@@H]1CN([C@@H](C)CO)C(=O)Cc2cc(N(C)C)ccc2O[C@@H]1CN(C)Cc1ccccc1 | · | 35 | · | – | –
CO[C@H](CN(C)C(=O)c1cnccn1)[C@H](C)CN([C@H](C)CO)S(=O)(=O)c1ccc(F)cc1 | · | – | – | ? | –
CO[C@@H]1CN(C)C(=O)c2cc(NC(C)=O)ccc2OC[C@H](C)N(C(=O)c2ccccc2F)C[C@@H]1C | · | · | – | – | –
Fc1ccc(/C=N/NC(=S)Nc2cccnc2)cc1F | – | – | – | – | –
CCCNC(=O)Nc1ccc2c(c1)C(=O)N(C)C[C@@H](OC)[C@@H](C)CN(C(C)=O)[C@@H](C)CO2 | · | – | – | – | –
CC(C)NC(=O)NCC[C@H]1CC[C@H](NC(=O)CN(C)C)[C@@H](CO)O1 | · | – | – | – | –
CN(C)C(=O)[C@H]1[C@H](CO)[C@H]2Cn3c(ccc(-c4cccc(F)c4)c3=O)[C@H]2N1C(=O)c1cnccn1 | · | – | · | 30.1 | –
C[C@H]1CN([C@@H](C)CO)C(=O)c2cc(NC(=O)Nc3ccc(C(F)(F)F)cc3)ccc2O[C@@H]1CN(C)C(=O)Nc1cccc2ccccc12 | · | · | · | – | –
CC(=O)NC[C@@H]1[C@H](c2ccc(-c3ccccc3)cc2)[C@H](CO)N1C(=O)C1CC1 | · | – | – | 76 | –

Source: PubChem
